Reference: ChEMBL document CHEMBL1955767, “Synthesis and biological evaluation of piperidine-substituted triazine derivatives as HIV-1 non-nucleoside reverse transcriptase inhibitors” (Eur J Med Chem, 2012)
Structures can show the parent of a compound that is named as a salt. Calls of active or inactive are those of the source. The calls are words filed in the database; no cut-off is given here.

Experiments:
[1] = system: Human immunodeficiency virus 2; assay: Antiviral activity against HIV2 ROD infected in human MT4 cells assessed as inhibition of viral replication; format: functional, organism-based; settings: ISOLATE ROD
Procedure, shortened: (§1)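 MT-4 cells (6×10^5 cells/mL) infected with HIV-1 IIIB or HIV-2 ROD at 100–300 CCID50. Compounds added at 10× stock as serial fivefold dilutions in triplicate, with untreated infected and mock-infected controls run alongside. Viability read by MTT reduction at 540 and 690 nm 5 days post-infection, using the median OD of three wells.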

[2] = Selectivity index, ratio of CC50 for human MT4 cells to EC50 for HIV1 3B; format: toxicity, cell-based; settings: read-out: Ratio CC50/EC50
Procedure, shortened: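 Ratio CC50/EC50, both taken from the same 5-day MTT run in MT-4 cells. CC50 is from mock-infected wells.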

[3] = Cytotoxicity against human MT4 cells after 5 days by MTT assay; format: cell-based
Procedure, shortened: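 Mock-infected MT-4 cells (6×10^5 cells/mL) received serial fivefold compound dilutions in triplicate, run in parallel with the infected series. After 5 days, viability measured by MTT formazan absorbance at 540 and 690 nm, using the median OD of three wells.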

[4] = system: Human immunodeficiency virus 1; assay: Antiviral activity against HIV1 expressing reverse transcriptase K103N/Y181C mutant infected in human MT4 cells assessed as protection against virus-induced cytotoxicity after 5 days by MTT assay; format: functional, organism-based; settings: Human immunodeficiency virus 1, MT4, 120 h
Procedure, shortened: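 MT-4 cells, in exponential growth, pelleted and resuspended at 6×10^5 cells/mL, then infected or mock-infected. Compound added at start as serial fivefold dilutions in triplicate wells. Viability read by MTT reduction to formazan at 540 and 690 nm after 5 days.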

[5] = system: Human immunodeficiency virus 1; assay: Antiviral activity against HIV1 3B infected in human MT4 cells assessed as protection against virus-induced cytotoxicity after 5 days by MTT assay; format: functional, organism-based; settings: Human immunodeficiency virus 1, 3B, MT4, 120 h; procedure, shortened: as §1
[6] = target: Human immunodeficiency virus type 1 reverse transcriptase (Human immunodeficiency virus 1, UniProt Q72547); assay: Inhibition of HIV1 reverse transcriptase assessed as incorporation of biotin-dUTP into poly(rA)-oligo(dT)
Procedure, shortened: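 ELISA-format RT kit with a poly(rA)-oligo(dT) homopolymer template/primer bound to the plate. Wild-type HIV-1 RT activity measured as biotin-dUTP incorporation into the template.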

Structure (SMILES)	Activity [1]	selectivity ratio [2]	CC50 at 120 h [3]	EC50 [4]	EC50 [5]	IC50 [6]
COc1nc(Nc2c(C)cc(C)cc2C)nc(NC2CCN(C(=O)c3ccc([N+](=O)[O-])cc3)CC2)n1	inactive	≥ 6	≥ 25.2 µM	> 25.2 µM	4.37 µM	
COc1ccc(CN2CCC(Nc3nc(Nc4c(C)cc(C)cc4C)nc(OC)n3)CC2)cc1	inactive	2040	19.8 µM	7.4 µM	0.0097 µM	
COc1nc(Nc2c(C)cc(C)cc2C)nc(NC2CCN(Cc3cccc(C#N)c3)CC2)n1	inactive	2380	23.5 µM	4.6 µM	0.0098 µM	
COc1nc(Nc2c(C)cc(C)cc2C)nc(NC2CCN(Cc3ccc(C#N)cc3)CC2)n1	inactive	1600	14.6 µM	1.6 µM	0.0092 µM	1.77 µM
CNc1nc(Nc2c(C)cc(C)cc2C)nc(NC2CCN(Cc3ccc([N+](=O)[O-])cc3)CC2)n1	inactive	1230	10.2 µM	≥ 2.6 µM	0.0082 µM	
CNc1nc(Nc2c(C)cc(C)cc2C)nc(NC2CCN(Cc3ccc(OC)cc3)CC2)n1	inactive	2310	22.1 µM	5.8 µM	0.0095 µM	
COc1nc(Nc2c(C)cc(C)cc2C)nc(NC2CCN(Cc3ccccc3C#N)CC2)n1	inactive	1460	28 µM	6.7 µM	0.0192 µM	
O=C1Nc2ccc(Cl)cc2[C@@](C#CC2CC2)(C(F)(F)F)O1 [EFAVIRENZ]		> 1190	> 6.3 µM	0.57 µM		
COc1nc(Nc2c(C)cc(C)cc2C)nc(NC2CCN(C(=O)c3ccc(C(=O)O)cc3)CC2)n1	inactive	≥ 4	≥ 149 µM	> 149 µM	36.2 µM	
CNc1nc(Nc2c(C)cc(C)cc2C)nc(NC2CCN(C(=O)c3ccc(C(=O)O)cc3)CC2)n1	inactive	≥ 2	≥ 255 µM	> 255 µM	≥ 127 µM	
COc1nc(Nc2c(C)cc(C)cc2C)nc(NC2CCN(C(=O)c3ccc(O)cc3)CC2)n1	inactive	73	121 µM	> 121 µM	1.66 µM	
Cc1cc(C#N)cc(C)c1Oc1nc(Nc2ccc(C#N)cc2)nc(N)c1Br [ETRAVIRINE]			> 4.6 µM	0.026 µM		
Cc1ccnc2c1NC(=O)c1cccnc1N2C1CC1 [NEVIRAPINE]			> 15 µM	11.2 µM	0.0901 µM	
CNc1nc(Nc2c(C)cc(C)cc2C)nc(NC2CCN(Cc3cccc(C#N)c3)CC2)n1	inactive	3240	23 µM	4.6 µM	0.007 µM	1.97 µM
CNc1nc(Nc2c(C)cc(C)cc2C)nc(NC2CCN(Cc3ccccc3C#N)CC2)n1	inactive	2500	24.7 µM	4.6 µM	0.0099 µM	
Cc1cn([C@H]2C[C@H](N=[N+]=[N-])[C@@H](CO)O2)c(=O)[nH]c1=O [ZIDOVUDINE]		12200	250 µM	0.0086 µM	0.0206 µM	
COc1nc(Nc2c(C)cc(C)cc2C)nc(NC2CCN(Cc3ccc([N+](=O)[O-])cc3)CC2)n1	inactive	1640	15.4 µM	≥ 6.1 µM	0.0094 µM	
CNc1nc(Nc2c(C)cc(C)cc2C)nc(NC2CCN(C(=O)c3ccccc3)CC2)n1	inactive	132	30.9 µM	> 30.9 µM	0.224 µM	
Nc1ccn([C@H]2CC[C@@H](CO)O2)c(=O)n1 [ZALCITABINE]		> 93	> 94.7 µM		1.04 µM	
COc1nc(Nc2c(C)cc(C)cc2C)nc(NC2CCN(Cc3ccc(F)cc3)CC2)n1	inactive	2140	24.7 µM	6.5 µM	0.0115 µM	
CNc1nc(Nc2c(C)cc(C)cc2C)nc(NC2CCN(Cc3ccccc3)CC2)n1	inactive	3190	28.4 µM	5 µM	0.0088 µM	2.46 µM
COc1nc(Nc2c(C)cc(C)cc2C)nc(NC2CCN(C(=O)c3ccccc3)CC2)n1	inactive	16	28.8 µM	> 28.8 µM	1.79 µM	
CNc1nc(Nc2c(C)cc(C)cc2C)nc(NC2CCN(Cc3ccc(C#N)cc3)CC2)n1	inactive	1190	10 µM	1.3 µM	0.0085 µM	
CNc1nc(Nc2c(C)cc(C)cc2C)nc(NC2CCN(C(=O)c3ccc(O)cc3)CC2)n1	inactive	60	55.4 µM	> 55.4 µM	0.932 µM	
COc1nc(Nc2c(C)cc(C)cc2C)nc(NC2CCN(Cc3ccccc3)CC2)n1	inactive	2510	28.6 µM	4.8 µM	0.0113 µM	
CC(C)Nc1cccnc1N1CCN(C(=O)c2cc3cc(NS(C)(=O)=O)ccc3[nH]2)CC1 [DELAVIRDINE MESYLATE]		> 1100	> 36.2 µM	> 36.2 µM	0.0326 µM	
CNc1nc(Nc2c(C)cc(C)cc2C)nc(NC2CCN(C(=O)c3ccc([N+](=O)[O-])cc3)CC2)n1	inactive	18	33.2 µM	> 33.2 µM	1.79 µM	
CNc1nc(Nc2c(C)cc(C)cc2C)nc(NC2CCN(Cc3ccc(F)cc3)CC2)n1	inactive	2880	25.6 µM	4.9 µM	0.0102 µM	
